Laboratory results reported in ChEMBL document CHEMBL1130100, “Stabilized analogs of thymopentin. 3. Evaluation of ketomethylene pseudopeptides for antiarthritic properties” (1997).
“And” between values parts separate entries of the source, which are not always exact repeats. Equal entries are not always repeated.

Tests used:
Type in all cases: functional
[1] = tested on: Mus musculus; assay: On set and incidence of arthritis in the Mouse Type II collagen model at 0.5 dose mg/kg on day 40, expressed as ratio of number treated to that of control
How it was run: (§1)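 DBA/1 Lac mice sensitized with bovine type II collagen (100 μg) in Freund's complete adjuvant, ip boost (100 μg) on day 21. Freshly dissolved compound in sterile saline was given iv every second day, day 19 through day 40, groups of 12. A mouse was scored arthritic if erythema or edema was present on any digit, paw or appendage. Incidence reported as number positive of 12.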

[2] = tested on: Mus musculus; assay: On set and incidence of arthritis in the Mouse Type II collagen model at 0.5 dose mg/kg on day 44, expressed as ratio of number treated to that of control; how it was run: as §1
[3] = tested on: Mus musculus; assay: (§2) Extent of paw swelling after treatment with thymopentin-5 (TP-5) compound in the Mouse Type II collagen arthritis at a dosage of 1.0 mg/kg on day 44
How it was run: (§3)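 DBA/1 Lac mice immunized with bovine type II collagen (100 μg) in Freund's complete adjuvant at four to six back sites, then boosted ip (100 μg) on day 21. Dosing was iv in sterile saline every second day from day 19 through day 40, 12 mice per dose. Each hind paw was measured by caliper. Result given as % of untreated swelling after subtracting age-matched normal paw.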

[4] = tested on: Mus musculus; assay: On set and incidence of arthritis in the Mouse Type II collagen model at 0.5 dose mg/kg on day 37, expressed as ratio of number treated to that of control; how it was run: as §1
[5] = tested on: Mus musculus; assay: as §2; how it was run: as §3; remark: listed apart in the source
[6] = tested on: Mus musculus; assay: On set and incidence of arthritis in the Mouse Type II collagen model following 0.5 mg/kg on day 30.; how it was run: as §1
[7] = tested on: Mus musculus; assay: Extent of paw swelling after treatment with thymopentin-5 (TP-5) compound in the Mouse Type II collagen arthritis at a dosage of 0.03 mg/kg on day 30; how it was run: as §3
[8] = tested on: Rattus norvegicus; assay: extent of paw swelling following treatment with the compound in the rat adjuvant arthritis model observed on day 19 at 0.50 mg/kg dose; settings: dose 0.5 mg/kg
How it was run: (§4)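 Rat adjuvant arthritis with iv dosing every second day, starting 2 days before the adjuvant/antigen challenge. Initial doses ranged 0.05 to 0.50 mg/kg, eight rats per dose. Each hind paw was measured by caliper. Swelling minus age-matched normal paw, expressed as % of untreated animals.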

[9] = tested on: Rattus norvegicus; assay: extent of paw swelling following treatment with the compound in the rat adjuvant arthritis model observed on day 16 at 0.50 mg/kg dose; settings: dose 0.5 mg/kg; how it was run: as §4
[10] = tested on: Rattus norvegicus; assay: extent of paw swelling following treatment with the compound in the rat adjuvant arthritis model observed on day 12 at 0.50 mg/kg dose; settings: dose 0.5 mg/kg; how it was run: as §4
[11] = tested on: Mus musculus; assay: 60 Extent of paw swelling after treatment with thymopentin-5 (TP-5) compound in the Mouse Type II collagen arthritis at a dosage of 1.0 mg/kg on day 30; how it was run: as §3
[12] = tested on: Mus musculus; assay: Extent of paw swelling after treatment with thymopentin-5 (TP-5) compound in the Mouse Type II collagen arthritis at 1 mg/kg on day 30.; settings: 1 mg/kg; how it was run: as §3
[13] = tested on: Rattus norvegicus; assay: extent of paw swelling following treatment with the compound in the rat adjuvant arthritis model observed on day 12 at 0.050 mg/kg dose; settings: dose 0.05 mg/kg; how it was run: as §4
[14] = tested on: Rattus norvegicus; assay: extent of paw swelling following treatment with the compound in the rat adjuvant arthritis model observed on day 19 at 0.050 mg/kg dose; settings: dose 0.05 mg/kg; how it was run: as §4
[15] = tested on: Rattus norvegicus; assay: extent of paw swelling following treatment with the compound in the rat adjuvant arthritis model observed on day 16 at 0.050 mg/kg dose; settings: dose 0.05 mg/kg; how it was run: as §4

| SMILES | No. of mice [1] | No. of mice [2] | Paw swelling [3] [%] | No. of mice [4] | Paw swelling [5] | No. of mice ([6]; 0.5 mg/kg) | Paw swelling [7] | Paw swelling [8] [%] | No. of mice [6] | Paw swelling [9] [%] | Paw swelling [10] [%] | Paw swelling [11] [%] | Paw swelling [12] | Paw swelling [13] [%] | Paw swelling [14] [%] | Paw swelling [15] [%] |
| --- | --- | --- | --- | --- | --- | --- | --- | --- | --- | --- | --- | --- | --- | --- | --- | --- |
| CCCCC(CC(=O)[C@@H](N)CCCN=C(N)N)C(=O)N[C@@H](CC(=O)O)C(=O)NC(C(=O)C[C@H](C(=O)O)C(C)C)C(C)C (stereo in doubt; 1h-A) | 10 | 10 | 63 | 10 | 95% and 75% and 63% | 7 |  |  |  |  |  |  |  |  |  |  |
| CC(C)[C@H](CC(=O)[C@H](CC(=O)O)NC(=O)[C@H](CCCCN)NC(=O)[C@@H](N)CCCN=C(N)N)C(=O)N[C@@H](Cc1ccccc1)C(=O)O (stereo in doubt; 3a-A) |  | 9 |  | 8 |  |  | 30% and 70% and 73% | 39 | 5 | 100 | 0 |  |  |  |  |  |
| CCCC[C@@H](C(=O)N[C@@H](CC(=O)O)C(=O)N[C@H](C(=O)C[C@H](C(=O)O)C(C)C)C(C)C)N(C)C(=O)[C@@H](N)CCCN=C(N)N (stereo in doubt; 1m-A) | 7 | 7 |  | 6 |  | 3 |  |  |  |  |  | 60 | 73% and 58% | 0 | 45 | 80 |
